Shown are actives, neighbours in structure and some others; about 1.3% of the full set was active somewhere.
Hep lipid drop – hepatic lipid droplet formation modulation. AID 1656. inhibition, % at 6.5 µM. AML12 mouse hepatocytes, oleate lipid droplets, BODIPY imaging. 240,000 tested, 0.4% active;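 active = lipid droplet intensity inhibited by at least 50%, with more than 500 cells counted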
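Test system: AML12 hepatocytes (mouse); reagent: oleate loading, 100 µM; dosing: one dose, 6.5 µM compound; incubation: overnight exposure; signal: fluorescence imaging, 20x objective, two fields per well; read-out basis: % inhibition of corrected integrated BODIPY droplet signal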
GRK2 inh – inhibitors of human GRK2 displacing RNA aptamer; P25098; bead flow cytometry, FAM-aptamer displacement from GRK2; inhibition of aptamer binding, % at 10 µM; 330,000 tested, 0.59% active;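 active = inhibition of aptamer binding above 40%, roughly 3 SD of noise, on plates passing a quality check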;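 note: median bead fluorescence of bound FAM aptamer so fluorescent compounds give negative values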
GASC-1 inh – human JMJD2C demethylase inhibition; Q9H3R0; GST-JMJD2C(1-420) H3K9me3 demethylation, DELFIA europium; inhibition, % at 2.35 µM; 330,000 tested, 0.069% active;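 active = more than half of a compound's replicate wells show inhibition beyond 50%, single wells judged on their own value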;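 note: signal counts dimethyl H3K9 product captured on neutravidin plate; 0% = median of DMSO wells and 100% = 0.3 times that DMSO median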
Target sequence (Q9H3R0 1-420 limits assumed): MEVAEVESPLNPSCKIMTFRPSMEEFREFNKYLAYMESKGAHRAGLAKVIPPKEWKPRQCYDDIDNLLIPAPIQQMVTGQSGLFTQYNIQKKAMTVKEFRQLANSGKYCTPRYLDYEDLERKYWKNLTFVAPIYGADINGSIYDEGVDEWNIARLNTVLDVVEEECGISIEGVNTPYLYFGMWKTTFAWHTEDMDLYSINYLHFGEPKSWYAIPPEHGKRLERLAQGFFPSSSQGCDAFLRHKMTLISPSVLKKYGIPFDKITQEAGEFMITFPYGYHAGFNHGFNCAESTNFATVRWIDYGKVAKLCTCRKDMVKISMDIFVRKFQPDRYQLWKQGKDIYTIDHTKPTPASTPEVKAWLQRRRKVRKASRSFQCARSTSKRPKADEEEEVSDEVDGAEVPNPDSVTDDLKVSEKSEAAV
procasp7 counter – counter-screen: procaspase-7 (human) activation | recombinant procaspase-7, Ac-DEVD-pNA absorbance 405 nm; D23A/D198A/D206A triple mutant, cannot self-cleave; scale: DMSO 0, 5 µM enzyme 100 | activation, % at 8.5 µM | 330,000 tested, 0.093% active | AID 463210;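 active = percent activation above the screen-wide mean plus 3 SD, cut at about 25% in these data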
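signal = Epi-absorbance of released pNA at 405 nm, two timepoints | assay system = Uncleavable procaspase-7 mutant enzyme | reagent = Ac-DEVD-pNA substrate, 400 µM as added | times = 1 h enzyme–compound preincubation and 2 h substrate reaction, both 25 °C | benchmarks = low DMSO alone, high DMSO plus 5 µM PC-7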
procasp3 activ – activates human procaspase-3. P42574. activation, % at 8.5 µM. recombinant procaspase-3 D3A, Ac-DEVD-pNA absorbance 405 nm. AID 463141. 330,000 tested, 0.11% active;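 active = activation above the mean of all tested compounds plus 3 SD, cut at about 21% in these data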;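 note: 0% = DMSO alone and 100% = DMSO wells spiked with extra 5 µM PC-3 D3A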
Target sequence (P42574 whole entry D9A/D28A/D175A): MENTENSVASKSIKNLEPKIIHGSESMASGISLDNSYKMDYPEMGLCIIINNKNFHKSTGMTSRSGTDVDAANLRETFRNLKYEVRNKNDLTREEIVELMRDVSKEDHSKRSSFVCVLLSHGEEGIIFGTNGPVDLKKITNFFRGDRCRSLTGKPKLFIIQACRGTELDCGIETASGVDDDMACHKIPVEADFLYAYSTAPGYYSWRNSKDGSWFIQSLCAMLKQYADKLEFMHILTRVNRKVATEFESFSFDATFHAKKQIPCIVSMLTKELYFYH
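Test system: Procaspase-3 D3A mutant, all three cleavage aspartates alanine | Dosing: Single dose, 8.5 µM nominal compound, 0.8% DMSO | Schedule: 1 h preincubation, 2 h reaction | Technique: 405 nm absorbance of p-nitroaniline, reads at 0 and 120 min | Repeats: One well per compound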
VLA-4 inh – inhibition in a human VLA-4 binding assay | P13612 | VLA-4 expressing cells, ligand binding flow cytometry | inhibition, % (about 7 µM as worked out from the volumes in the protocol) | 330,000 tested, 0.2% active; in the data active = inhibition above about 50%
GRK2 inh confirm – human GRK2 inhibition confirmation, cherry pick 1; shares compounds with GRK2 inh; bead-bound GRK2, FAM-aptamer displacement, flow cytometry; aptamer displacement, % at 10 µM; 2,000 tested, 4% active; AID 504451;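 active = aptamer displacement above 40%, near three times the noise of non-fluorescent compounds, on plates passing quality checks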;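 note: negative values mostly reflect intrinsic compound fluorescence rather than true enhancement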
FAM quench CP1 – aptamer fluorescence quenching in GRK2 counter-screen. Carboxyfluorescein RNA aptamer on beads, flow cytometry quenching; hits give low values. shares compounds with GRK2 inh. fluorescence response (% of DMSO), % at 10 µM. 2,000 tested, under 10 active;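 active = compounds that quench the bead-bound fluorescent RNA probe, cutting fluorescence to under half of the solvent control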;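 note: counterscreen run without GRK2 so only probe quenching by compound is measured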
GRK2 CP2 – confirmation of human GRK2 inhibitors binding RNA aptamer site; bead-bound GRK2, FAM-aptamer displacement, flow cytometry; AID 504782; 360 tested, under 10 active; shares compounds with GRK2 inh; inhibition of aptamer binding, % at 10 µM;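 active = inhibition of aptamer binding above 40%, about triple the noise seen with nonglowing compounds, on plates passing quality control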;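 note: negative values mostly come from compounds that fluoresce themselves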
FAM quench CP2 – counter-screen for GRK2 binding hits: quenchers of fluorescent RNA aptamer. carboxyfluorescein RNA aptamer beads, flow cytometry quenching; hits give low values. fluorescence response vs DMSO, % at 10 µM. AID 588494. shares compounds with GRK2 inh. 360 tested, under 10 active;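 active = response vs DMSO under 50%, meaning signal dropped by over half, treated as fluorescence quencher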;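 note: labelled aptamer on streptavidin beads without GRK2 as a quench counter-screen; 100% = bead fluorescence of DMSO wells and lower means quenching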
* = called active by the depositor; x = no result shown.

SMILES | Hep lipid drop | GRK2 inh | GASC-1 inh | procasp7 counter | procasp3 activ | VLA-4 inh | GRK2 inh confirm | FAM quench CP1 | others
Cc1sc2nc(CN(Cc3ccccc3)C(=O)NC3CCCCC3)[nH]c(=O)c2c1C | x | 30 | -13 | -7 | 2 | 18 | -2 | 101
OCC[C@H]1C[C@@H](O)[C@H](O)[C@@]2(CCc3ccccc3CO2)O1 | x | 3 | 7 | 9 | 1 | -11 | x | x
C=CCN1C(=O)C(CC(=O)NCC)SC1=Nc1cc(Cl)ccc1Cl (stereo unspecified) | 0 | x | -4 | 2 | 4 | 13 | x | x
COc1ccc(CCNC(=O)CCC(=O)N2CCOc3ccc(C)cc32)cc1OC | -1 | 0 | -24 | 11 | -3 | 17 | x | x
CC(C)(C)n1cnc2cc(NCc3ccccc3O)ccc21 | 4 | 27 | 26 | 16 | 5 | 1 | 1 | 102
CSCc1cc(N(C)C)nc(SCc2ccc(Cl)c(Cl)c2)n1 | x | 76* | 11 | -5 | -17 | 3 | 1 | 55
COc1ccc(-c2sc3cc(OC)c(OC)cc3c2C#CC2(O)CCCCC2)cc1 | x | 83* | -5 | 1 | 0 | 20 | -3 | 96
CCC(=O)c1c[nH]c(C(=O)N2CCN(c3ccccc3)CC2)c1 | -4 | 0 | -14 | -1 | -1 | 12 | x | x
Cc1ccc([N+](=O)[O-])cc1NC(=S)NC(=O)c1cccs1 | -6 | 62* | -6 | 1 | -2 | 18 | x | x | GRK2 CP2=5;FAM quench CP2=99
Cc1ccc(CN2CCN(c3ncccn3)CC2)o1 | 7 | 3 | -12 | -1 | 3 | 17 | x | x
CC(C)(C)n1cnc2cc(NCc3ccc(Br)cc3)ccc21 | -3 | 0 | -11 | -1 | -13 | -2 | -5 | 96
COc1ccc(C(=O)NC2CCN(CC(=O)Nc3c(C)cccc3C)CC2)cc1OC | -5 | 0 | -5 | 4 | 5 | 3 | x | x
O=C1OCCN1C(=O)[C@H]1[C@H](c2ccc(Cl)cc2)C(c2ccccc2)=NN1c1ccccc1 | x | 1 | x | -5 | -4 | x | x | x
O=C(COc1ccc(Cl)cc1Cl)Nc1cccc(-c2ccc(N3CCOCC3)nn2)c1 | x | x | 5 | x | x | x | -2 | 93
COc1ccc(CNC(=O)CCS(=O)(=O)c2ccc3c(c2)CCN3C(C)=O)cc1 | -4 | 0 | 19 | 5 | -7 | 20 | x | x
CCOc1ccc(CCNC(=O)COC(=O)c2ccncc2)cc1OCC | x | 0 | 3 | -6 | 5 | 10 | x | x
O=C(Nc1ccccc1)C(=O)Nc1ccccn1 | x | 47* | 6 | 6 | 11 | 9 | 0 | 92
Cc1ccccc1C1c2[nH]c3ccccc3c2C[C@H]2C(=O)N(C3CCN(Cc4ccccc4)CC3)CC(=O)N12 (stereo partly specified) | 24 | 0 | 1 | 11 | -4 | 13 | -20 | 105
Cc1cc(OCC(=O)NCc2ccncc2)c2c(C)cc(=O)oc2c1 | -3 | 1 | 2 | -2 | -3 | 4 | x | x
N#CC1=C2SCN(Cc3ccco3)CN2C(=O)CC1c1c(F)cccc1Cl (stereo unspecified) | x | 88* | 1 | -25 | -24 | -18 | -3 | 100
CC(CNC(=O)CN1C(=O)NC2(CCCCC2)C1=O)c1ccccc1 (stereo unspecified) | x | 16 | x | -2 | -2 | 0 | x | x
O=c1c2cc([N+](=O)[O-])ccc2nc2n1CCCC2 | x | 64* | 10 | -5 | -2 | 1 | 1 | 99
CCOC(=O)C1(Cc2ccccc2)C(=O)Nc2ccccc21 (stereo unspecified) | x | 1 | -1 | 7 | -6 | 4 | x | x
C#CCOCCOCCOCCNc1nc(N2CCOCC2)nc(N2CCN(C(=O)CCCCCCCCCCNC(=O)[C@H](CO)n3cc(CCCSC)nn3)CC2)n1 | x | 50* | -19 | -3 | 4 | -11 | -5 | 99
Cc1ccc(S(=O)(=O)N2CCN(C(=O)NCc3ccc(F)cc3)CC2)c(C)c1 | 3 | 0 | -3 | 5 | 5 | 7 | x | x
SMILES | Hep lipid drop | GRK2 inh | GASC-1 inh | procasp7 counter | procasp3 activ | VLA-4 inh | GRK2 inh confirm | FAM quench CP1 | others
N#C/C(=C\Nc1ccccc1SC(F)(F)F)c1nc(-c2ccccc2)cs1 | -1 | 48* | 3 | -4 | 1 | -1 | 0 | 95
CN(Cc1ccccc1)C(=O)c1cccc(NC(=O)c2ccco2)c1 | 1 | 4 | 0 | 10 | 3 | 0 | 1 | 104
Cc1ccc(S(=O)(=O)N(C)c2ccc(C(=O)N3CCc4ccccc4C3)cc2)cc1 | -1 | 57* | -4 | 8 | -4 | 1 | -4 | 98
COc1ccc(NC(=O)Nc2cccc(NC(C)=O)c2)c(OC)c1 | -2 | 0 | -5 | -23 | 0 | 6 | x | x
C/C(=N\NC(=O)C1CC1)c1ccc2c(c1)OCCO2 | 10 | 0 | 9 | 2 | -7 | 2 | x | x
COc1ccc(NC(=O)CN2C(=O)NC(c3ccccc3)(c3ccccc3)C2=O)cc1 | -6 | 0 | -3 | 10 | 4 | 3 | x | x
CC(=O)N1N=C(c2cccs2)CC1c1cccs1 (stereo unspecified) | 10 | 0 | -28 | 0 | 0 | -2 | x | x
CCOC(=O)c1c(C)nc2sc3c(=O)n(-c4ccc(C(C)=O)cc4)cnc3c2c1-c1ccc(Cl)cc1 | 8 | 3 | 3 | -1 | 4 | 10 | x | x
Cc1nc(C(=O)NCc2ccccc2)sc1C1(C)CC(c2ccccc2)=NO1 (stereo unspecified) | 17 | 2 | -22 | 1 | 8 | 15 | -1 | 101
O=c1c(=Nc2ccccc2O)c(=O)c2ccccc12 | -12 | 70* | 5 | 3 | -5 | 4 | 2 | 98
O=C(OCC(=O)N1CCN(C(=O)c2ccco2)CC1)c1ccc(Cl)cc1 | x | 0 | 1 | -1 | 4 | -7 | x | x
C/C(=N\OCC(=O)OCC(=O)N(C)c1ccccc1)c1ccc2c(c1)OCO2 | x | 6 | 13 | -6 | -3 | 0 | x | x
CCOC(=O)c1cc2c(C)n(-c3ccc(N(C)C)cc3)c(C)c2cc(C(=O)OCC)c1=O | x | 69* | 0 | 3 | 5 | 30 | 0 | 103

Bioassay records from PubChem BioAssay.
